ANO1 block: mouse TMEM16A channel inhibition, primary screen; 1.2% of 310,000 active; normalized B-score (activity score, 25-100; higher = stronger inhibition) at 10 µM; HEK293 TMEM16A/YFP iodide influx fluorescence, ionomycin; AID 588511;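 active = ratio plate-corrected score three or more library SD toward inhibition, starting fluorescence score within five deviations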;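 note: score derived from kinetic fluorescence span divided by baseline fluorescence per well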
CSC inhib: blocks cancer stem cells | cancer stem cell-like cells viability, luminescence | inhibition, % at 7.5 µM | 1.1% of 300,000 active; in the data active = inhibition above about 75%; inconclusive = no clear call, values can overlap the other calls; tested in HMLE shEcad cells
ANO1 activ: activators or potentiators of mouse TMEM16A chloride channel. 0.3% of 340,000 active. Q8BHY3. HEK293 TMEM16A/YFP-H148Q/I152L, iodide quench fluorescence; active compounds read low. B-score at 10 µM;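 active = fluorescence-ratio B-score plate-corrected deviation score at least 3 library SD below zero, with starting fluorescence score within 5 deviations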;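 note: channel opened by trigger with iodide after compound preincubation; score built on the fluorescence ratio of max minus min over baseline; more negative score means more quench and so TMEM16A activation or potentiation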
MC4R ag barr: activates human MC4R beta-arrestin recruitment; P32245; U2OS MC4R beta-arrestin complementation, luminescence; percent of melanotan II response, DMSO zero; activation, % at 8.9 µM; 0.98% of 360,000 active;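 active = activation above a per-plate cutoff, the mean activation of sample wells on that plate plus 3 SD, cut at about 8% in these data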
Target sequence (P32245 whole entry, looked up): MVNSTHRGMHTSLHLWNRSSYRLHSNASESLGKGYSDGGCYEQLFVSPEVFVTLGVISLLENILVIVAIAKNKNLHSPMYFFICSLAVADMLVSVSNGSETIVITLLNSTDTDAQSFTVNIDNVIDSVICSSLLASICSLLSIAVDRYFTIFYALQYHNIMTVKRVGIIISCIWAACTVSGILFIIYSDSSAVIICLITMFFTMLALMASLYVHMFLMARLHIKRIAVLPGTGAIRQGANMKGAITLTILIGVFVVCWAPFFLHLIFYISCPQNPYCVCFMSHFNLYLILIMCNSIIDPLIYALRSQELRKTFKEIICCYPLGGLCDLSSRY
MC4R antagonist: antagonists of human melanocortin 4 receptor (MC4R) | MC4R-expressing cells, MTII-stimulated cAMP, LANCE TR-FRET | inhibition, % at 6.5 µM | 0.48% of 360,000 active | P32245;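 active = inhibition above its plate's cutoff, the mean of tested wells on that plate plus 3 SD, cut at about 29% in these data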;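 note: 0% = Melanotan II alone and 100% = Melanotan II plus saturating MCL0020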
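material = U2OS cells stably expressing human melanocortin 4 receptor (MC4R) | also added = Melanotan II challenge | dosing = single nominal compound dose of 6.5 µM | detection = TR-FRET with Eu-cAMP and labeled anti-cAMP, 671 nm | replication = singlicate | timing = compound 30 min, challenge 1 h, detection 1 h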
Beta cell apopt: blocks beta cell apoptosis. INS-1E cytokine-induced death, ATP luminescence, 48 h; percent of positive-control rescue, neutral wells zero. protection from apoptosis, % (concentration not given with the values). 0.8% of 300,000 active;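 active = Every replicate reaches about 75%, or at least half do and their mean reaches it too, limit read from the data; inconclusive = At least half of replicates reach the limit but their mean does not; inactive = Under half of replicates reach the limit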;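 note: 0% = cytokine-treated negative control wells and 100% = positive control rescue; higher means more ATP so stronger rescue from cytokine killing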
TMEM16A reconf: TMEM16A (mouse) chloride channel inhibition, re-confirmation. shares compounds with ANO1 block. HEK293 TMEM16A/YFP-H148Q, iodide quench fluorescence; ionomycin added to raise cell calcium. inhibition, % at 10 µM. 39% of 2,300 active. AID 652189;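 active = mean duplicate percent inhibition, scaled so buffer wells are 0 and the reference blocker 100, over three buffer SD above buffer mean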
TMEM16A Ca cntr: counter-screen for TMEM16A inhibitors: effect on calcium mobilization | shares compounds with ANO1 block | TMEM16A/YFP HEK293, Fluo4 calcium mobilization | calcium response (% of ionomycin), % at 10 µM | 2% of 2,300 active | AID 652231;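 active = duplicate-averaged calcium signal over 20% of the ionomycin maximum, relative to buffer baseline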;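 note: each well's signal is peak minus trough fluorescence divided by its pre-addition baseline; 0% = buffer wells and 100% = ionomycin wells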
Parental YFP cnt: acts in parental YFP-HEK293 cells lacking TMEM16A, counter-screen. shares compounds with ANO1 block. iodide YFP quench, ionomycin. YFP ratio F(max-min)/F0 at 10 µM. 2,300 tested, under 10 active;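 active = yellow fluorescent protein signal ratio exceeding the buffer control mean by over 5 SD of those controls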;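 note: ratio is mean of duplicate wells from kinetic YFP trace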
ClC-1 rat inh: selectivity of TMEM16A inhibitors: inhibition of rat ClC-1 chloride channel | CHO ClC-1-YFP, iodide influx fluorescence quench; iodide control reads 0, buffer control 100 | 2,300 tested, under 10 active | ratio percent, % at 10 µM | shares compounds with ANO1 block;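 active = duplicate-mean ratio percent above the mean of iodide-only control wells, which defines zero, plus 5 of their SD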;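 note: higher percent means stronger block of ClC-1 iodide influx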
Starred values were filed as active, the others as inactive; i = inactive; ? = inconclusive; nt = no result given. Hits are enriched below; roughly 3.8% of the tested compounds scored in any of these assays.

SMILES	ANO1 block	CSC inhib	ANO1 activ	MC4R ag barr	MC4R antagonist	Beta cell apopt	TMEM16A reconf	TMEM16A Ca cntr	Parental YFP cnt	ClC-1 rat inh
O=[N+]([O-])c1ccc(N2CCN(C(=S)NC3CCCCC3)CC2)cc1	25*	-12	i	0	4	24	i	i	-0.99	-21
CCN(CC)c1ccc2cc(S(=O)(=O)c3ccc(Cl)cc3)c(=O)oc2c1	i	99*	i	0	8	5	i	i	-0.17	14
Cc1cc(F)ccc1C(O)c1ncc(-c2cccc3ccccc23)[nH]1 (centres undefined)	nt	nt	nt	-1	4	nt	nt	nt	nt	nt
CC(C)(C)OC(=O)NCCc1nnc(SCc2ccccc2Cl)o1	i	-13	i	1	-9	-5	nt	nt	nt	nt
CCCCOc1ccc2c(C)cc(=O)oc2c1OCCCC	100*	3	i	3	4	13	i	i	-1.3	-10
CCn1c(SCC(=O)Nc2ccc(F)cc2)nnc1C1CC1	i	8	i	2	6	-1	nt	nt	nt	nt
CCCc1nc(N2CCOCC2)c(C#N)c2c1CCCC2	100*	nt	i	7	-3	-9	i	i	-1.1	-10
Cc1ccc2ncccc2c1NC(=S)NC(=O)c1ccccc1	i	-5	i	-2	13	-4	nt	nt	nt	nt
CN(C(=O)CN1C(=O)C2C3CC(C(Br)C3Br)C2C1=O)C1CCCCC1 (centres undefined)	i	-3	i	-2	10	nt	nt	nt	nt	nt
CC(=O)NC(c1ccccc1)c1cccnc1 (centres undefined)	25*	-11	i	-1	-4	-8	i	i	-1.1	-8
Cc1cc(Sc2ccc([N+](=O)[O-])cn2)ccc1Br	i	25	i	-1	6	-11	nt	nt	nt	nt
CCOC(=O)c1oc2ccc(S(=O)(=O)Nc3ccc4c(c3)n(C)c(=O)n4C)cc2c1C	25*	3	i	-1	-4	65	i	i	-1.3	-11
O=C(CSc1nncn1-c1cccnc1)Nc1cccc(C(F)(F)F)c1	i	-5	i	-2	5	4	nt	nt	nt	nt
Cc1cc(Cl)ccc1OCC(=O)Nc1ccccc1N1CCOCC1	100*	nt	i	3	7	10	22%*	i	-0.99	-15
COc1ccc(-c2csc(NC(=O)CSc3nc(SC)ns3)n2)cc1	100*	-6	i	-4	1	-10	21%*	i	-1	-6
CC1CCCC(NC(=O)C2CCN(S(=O)(=O)N3CCOCC3)CC2)C1C (centres undefined)	25*	-10	i	-2	8	-8	i	i	-0.88	-4
Cc1ccc(Nc2ncnc(Cl)c2N)cc1	nt	nt	i	0	1	nt	nt	nt	nt	nt
CCN(CC)S(=O)(=O)c1cc(NS(=O)(=O)c2cccc(Cl)c2)ccc1C	25*	18	i	0	5	6	28%*	i	-1	-10
Oc1ccc(C[C@H]2CNC(=S)N2CC2CCCN2C[C@H](Cc2ccc(O)cc2)N2C[C@H](Cc3ccccc3)N(CC3CCCCC3)C2=S)cc1 (some centres undefined)	nt	nt	nt	-1	4	nt	nt	nt	nt	nt
Cc1cccc(-c2nc(CS(=O)CC(=O)NC3CCCC(C)C3C)c(C)o2)c1 (centres undefined)	i	6	i	0	4	-4	nt	nt	nt	nt
C/C(=C\COc1ccc2ccc(=O)oc2c1)CC[C@@H](O)C(C)(C)O	nt	-8	i	0	-6	-1	nt	nt	nt	nt
S=C(NCC1CCCCC1)Nc1ccc(Oc2ccccc2)cc1	100*	?	i	0	12	5	20%*	i	-1.3	-20
CCc1ccc(NC(=O)C(=O)NCCN2CCN(S(C)(=O)=O)CC2)cc1	i	nt	i	-2	0	-2	nt	nt	nt	nt
O=C(Nc1ccncc1)Nc1cccc(C(F)(F)F)c1	i	-9	i	0	1	5	nt	nt	nt	nt
COc1ccc(C(=O)Nc2nc3ccccc3s2)c(OC)c1	i	68	i	0	-3	45	nt	nt	nt	nt
SMILES	ANO1 block	CSC inhib	ANO1 activ	MC4R ag barr	MC4R antagonist	Beta cell apopt	TMEM16A reconf	TMEM16A Ca cntr	Parental YFP cnt	ClC-1 rat inh
O=C(NC(Cc1ccccc1)c1ccc2c(c1)OCCCO2)c1ccc(F)cc1 (centres undefined)	25*	5	i	0	13	-3	i	i	-1	-2
CN1/C(=C\C(=O)c2ccco2)C(C)(C)c2ccccc21	i	36	i	0	18	99*	26%*	i	-0.68	-2
COc1ccc(OC)c(C(=O)c2c(C)oc3cc([N+](=O)[O-])c(O)c([N+](=O)[O-])c23)c1	i	3	i	-3	14	-1	nt	nt	nt	nt
COc1ccc(S(=O)(=O)N2CCC(O)(c3ccc(Cl)cc3)CC2)cc1	25*	4	i	-1	3	3	21%*	i	-1.1	-10
CCc1nc(SCC(=O)c2cccs2)c2oc3ccccc3c2n1	100*	45	i	0	-3	22	i	i	-1.1	-12
C[C@@H]1C(=O)N(c2ccccc2)[C@@H]1c1ccncc1	nt	nt	i	3	1	nt	nt	nt	nt	nt
Cc1ccc(C(=O)NC(=C(Cl)Cl)S(=O)(=O)c2ccc(Cl)cc2)cc1	i	-4	i	2	2	-7	nt	nt	nt	nt
COc1cccc(OCc2cc(C(=O)N(Cc3ccccc3)CC3CC3)no2)c1	i	16	i	-2	7	-3	nt	nt	nt	nt
CCOc1cc(N2CCOCC2)c(OCC)cc1NC(=O)C(NC(=O)c1c(F)cccc1F)C(C)C (centres undefined)	nt	nt	i	-1	-4	nt	nt	nt	nt	nt
Cc1ccc(NC(=O)CN2C(=O)COc3ccc(C)cc32)nc1	25*	1	i	-1	8	-1	i	i	-0.89	-18
Cc1nc2ccccc2n1CC(O)COCC1CC=CCC1 (centres undefined)	100*	-3	i	1	-2	24	i	i	-0.96	-14
COc1ccc(OC)c(/C=C2/Sc3ccccc3C2=O)c1	i	nt	i	9.5*	9	-1	i	i	-1.1	6
CCn1cc(C(=O)OCC(=O)OC2CC(C)CCC2C(C)C)c(=O)c2ccc(C)nc21 (centres undefined)	25*	-12	i	0	5	0	i	i	-1.3	-10

Bioassay records: PubChem, several laboratories
